What was measured:
[1] = tested on: Mus musculus; experiment: Hepatotoxicity in nude mouse xenografted with human HeLa cells assessed as edema in liver at 10 to 20 mg/kg, ip after 14 days by hematoxylin and eosin staining based microscopic analysis; format: toxicity, organism-based; settings: in vivo, 336 h
In short: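 HeLa xenograft nude mice with tumours near 100 mm³, randomised to four groups of 28 mice in total. Dosing was intraperitoneal: vehicle, CA-4 10 mg/kg, or test compound at 10 or 20 mg/kg, continued for 14 days. Heart, liver, kidney and spleen were then H&E-stained and examined for inflammatory infiltration, edema, necrosis and cell morphology.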

[2] = tested on: HeLa; experiment: Cell cycle arrest in human HeLa cells assessed as accumulation at S phase at 0.040 uM after 24 hrs by propidium iodide staining based flow cytometric analysis (reference value: 17.46%); format: functional
In short: (§1)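 HepG2 and HeLa cells were exposed to 0, 0.020, 0.040, 0.060, 0.080 or 0.10 µM for 6, 12 or 24 h. DNA content was stained with propidium iodide and analysed by flow cytometry to give the percentage of cells in G0/G1, S and G2/M phases; sub-G1 cells were also recorded.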

[3] = tested on: HeLa; experiment: Cell cycle arrest in human HeLa cells assessed as accumulation at S phase at 0.10 uM after 24 hrs by propidium iodide staining based flow cytometric analysis (reference value: 17.46%); format: functional; in short: as §1
[4] = tested on: HepG2; experiment: Cell cycle arrest in human HepG2 cells assessed as accumulation at G0/G1 phase at 0.020 uM after 24 hrs by propidium iodide staining based flow cytometric analysis (reference value: 55.63%); format: functional; in short: as §1
[5] = tested on: HepG2; experiment: Induction of apoptosis in human HepG2 cells assessed as late apoptotic cells at 0.020 uM after 24 hrs by Annexin V-FITC/propidium iodide staining based flow cytometric analysis (reference value: 2.93%); format: functional
In short: (§2)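 HepG2 and HeLa cells were exposed to 0, 0.02, 0.040, 0.060, 0.080 and 0.10 µM for 6, 12 and 24 h. Cells were double-stained with Annexin V-FITC/PI and read by flow cytometry. Apoptotic rate was the percentage of FITC-positive cells, counting early plus late apoptotic.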

[6] = tested on: HepG2; experiment: Induction of apoptosis in human HepG2 cells assessed as late apoptotic cells at 0.10 uM after 24 hrs by Annexin V-FITC/propidium iodide staining based flow cytometric analysis (reference value: 2.93%); format: functional; in short: as §2
[7] = tested on: Mus musculus; experiment: Cardiotoxicity in nude mouse xenografted with human HeLa cells assessed as cellular inflammatory infiltration in heart at 10 to 20 mg/kg, ip after 14 days by hematoxylin and eosin staining based microscopic analysis; format: toxicity, organism-based; settings: in vivo, 336 h
In short: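 Excised tumours and heart, liver, kidney and spleen were H&E-stained and examined microscopically. Tumour scoring covered cell arrangement and necrosis. Organ scoring covered inflammatory infiltration, edema, necrosis and cell morphology.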

[8] = tested on: Mus musculus; experiment: Toxicity in nude mouse xenografted with human HeLa cells assessed as cellular inflammatory infiltration in spleen at 10 to 20 mg/kg, ip after 14 days by hematoxylin and eosin staining based microscopic analysis; format: organism-based; settings: in vivo, 336 h

In the case of `COc1cccc(C2=NN(C(=O)c3ccc(C)nc3)C(c3cn(C)c4ccc(OC)cc34)C2)c1` (stereo not drawn), the Activity [1] is reported as “Non-Toxic”, the Activity [2] is reported as 7.43% and the Activity [3] is reported as 17.88%. For the same compound, the Activity [4] was 41.26%, the Activity [5] was 3.18% and the Activity [6] was 8.33%. The Activity [7] was “Non-Toxic” and the Activity [8] was “Non-Toxic”.
